Reference: ChEMBL document CHEMBL1156806, “Novel synthesis and structural characterization of a high-affinity paramagnetic kinase probe for the identification of non-ATP site binders by nuclear magnetic resonance” (J Med Chem, 2010)
Each block holds one compound with its values, some of them ahead of it. Calls of active or inactive are those of the source. The calls are words filed in the database; no cut-off is given here.

Key:
[1] = molecular target: Tyrosine-protein kinase Lck (Homo sapiens) (UniProt P06239); test: Inhibition of AMP-PNP binding to ATP binding site of LCK by saturation transfer difference spectra
Method in brief: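 Lck kinase domain in 25 mM HEPES (pH 7.5), 200 mM NaCl, 10 mM MgCl2, 1 mM DTT, 5% DMSO/95% D2O; 25 °C, 600 MHz. Ligand is in large excess over protein. Protein saturated at 0.78 ppm for 3 s with 60 G4 Gaussian cascade pulses of 50 ms, 1 ms apart. STD % is peak intensity in STD spectrum over 1D 1H reference.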

[2] = molecular target: T1, Proto-oncogene tyrosine-protein kinase Src (Homo sapiens, UniProt P12931); test: Inhibition of staurosporine binding to ATP binding site of human SRC by saturation transfer difference spectra
Method in brief: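 Human Src kinase domain (T250-L536, Sf21 insect-cell expressed, His6-tagged, Ni-NTA then gel filtration). NMR buffer 20 mM HEPES (pH 7.5), 200 mM NaCl, 5 mM MgCl2, 2 mM DTT, 2% DMSO/98% D2O; 25 °C, 600 MHz. Saturation at 0.78 ppm for 3 s (60 × 50 ms G4 pulses). STD % is STD over 1D reference intensity.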

[3] = molecular target: Tyrosine-protein kinase Lck (Homo sapiens) (UniProt P06239); test: Binding affinity to LCK assessed as reduction of compound relaxation intensity ratio at 100 uM by NMR method
Method in brief: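 Lck kinase domain in 25 mM HEPES (pH 7.5), 200 mM NaCl, 10 mM MgCl2, 1 mM DTT, 5% DMSO/95% D2O; 25 °C, 600 MHz cryoprobe. T1ρ spectra at 10 and 200 ms spin-lock, 128 scans each. Ratio is the 200 ms over 10 ms resonance intensity, compared between spin-labelled probe and its reduced form.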

[4] = molecular target: Tyrosine-protein kinase ABL1 (Homo sapiens, UniProt P00519); test: Inhibition of Abl 1
Method in brief: (§1)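 Commercial recombinant kinases with kinase-optimised fluorescent peptide substrate at 1.5 μM and ATP at each kinase's measured Km; enzyme below 50 nM final. 11-point titration in DMSO, […] to 5 nM final. Room temperature, 1-2 h, to 20-30% substrate phosphorylation. EDTA stop, then substrate/product electrophoretic separation. IC50 from a Hill-equation fit of percent inhibition.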

Aurora kinase B = Aurora kinase B (Homo sapiens, UniProt Q96GD4); test: Inhibition of Aurora B; method in brief: as §1
[5] = molecular target: Cyclin-dependent kinase 1/cyclin B (Homo sapiens, UniProt P06493); test: Inhibition of CDK1/Cyclin B; format: protein-complex assay
[6] = molecular target: Cyclin-dependent kinase 2/cyclin A (Homo sapiens, UniProt P24941); test: Inhibition of CDK2/Cyclin A; format: protein-complex assay
[7] = molecular target: Tyrosine-protein kinase Fyn (Homo sapiens, UniProt P06241); test: Inhibition of Fyn; method in brief: as §1
[8] = molecular target: Tyrosine-protein kinase HCK (Homo sapiens, UniProt P08631); test: Inhibition of Hck; method in brief: as §1
[9] = molecular target: Tyrosine-protein kinase Lyn (Homo sapiens, UniProt P07948); test: Inhibition of Lyn A; method in brief: as §1
[10] = molecular target: T1, Proto-oncogene tyrosine-protein kinase Src; test: Inhibition of src kinase; method in brief: as §1
[11] = molecular target: Vascular endothelial growth factor receptor 2 (Homo sapiens, UniProt P35968); test: Inhibition of KDR; method in brief: as §1
[12] = molecular target: Mitogen-activated protein kinase 1 (Homo sapiens, UniProt P28482); test: Inhibition of ERK2
[13] = molecular target: Mitogen-activated protein kinase 14 (Homo sapiens, UniProt Q16539); test: Inhibition of p38alpha
[14] = molecular target: MAP kinase-activated protein kinase 2 (Homo sapiens, UniProt P49137); test: Inhibition of MK2
[15] = Inhibition of PKA
[16] = molecular target: Protein kinase C beta type (Homo sapiens, UniProt P05771); test: Inhibition of PKCbeta1
[17] = molecular target: Protein kinase C alpha type (Homo sapiens, UniProt P17252); test: Inhibition of PKCalpha; method in brief: as §1
[18] = molecular target: Casein kinase I isoform gamma-1 (Homo sapiens, UniProt Q9HCP0); test: Inhibition of CK1gamma1
[19] = molecular target: T2, Mitogen-activated protein kinase kinase kinase kinase 2 (Homo sapiens, UniProt Q12851); test: Inhibition of GCK; method in brief: as §1
T2 sequence (Q12851 whole entry): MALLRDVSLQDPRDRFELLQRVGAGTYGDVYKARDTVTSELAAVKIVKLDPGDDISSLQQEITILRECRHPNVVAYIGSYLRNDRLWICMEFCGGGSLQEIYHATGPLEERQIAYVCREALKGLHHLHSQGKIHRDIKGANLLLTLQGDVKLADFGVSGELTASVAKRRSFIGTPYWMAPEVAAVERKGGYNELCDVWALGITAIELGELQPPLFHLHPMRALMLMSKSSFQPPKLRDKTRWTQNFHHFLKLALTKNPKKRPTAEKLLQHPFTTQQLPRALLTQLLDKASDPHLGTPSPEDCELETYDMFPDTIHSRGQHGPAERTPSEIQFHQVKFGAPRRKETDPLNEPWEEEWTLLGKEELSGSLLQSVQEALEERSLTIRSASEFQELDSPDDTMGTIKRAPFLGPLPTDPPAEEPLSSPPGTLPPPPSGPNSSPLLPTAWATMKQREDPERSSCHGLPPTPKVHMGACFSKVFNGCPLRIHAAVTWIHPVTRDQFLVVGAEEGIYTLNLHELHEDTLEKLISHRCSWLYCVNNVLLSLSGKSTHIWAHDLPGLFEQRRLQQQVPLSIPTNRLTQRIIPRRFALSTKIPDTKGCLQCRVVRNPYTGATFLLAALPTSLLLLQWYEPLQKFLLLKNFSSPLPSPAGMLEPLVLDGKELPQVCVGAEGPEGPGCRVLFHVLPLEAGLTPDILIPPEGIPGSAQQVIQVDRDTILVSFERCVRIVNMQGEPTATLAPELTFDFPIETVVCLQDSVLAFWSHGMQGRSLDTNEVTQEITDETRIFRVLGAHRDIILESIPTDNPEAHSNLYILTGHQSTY

[20] = molecular target: Platelet-derived growth factor receptor alpha (Homo sapiens, UniProt P16234); test: Inhibition of PDGFRalpha; method in brief: as §1
[21] = molecular target: Ribosomal protein S6 kinase alpha-1 (Homo sapiens, UniProt Q15418); test: Inhibition of RSK1
[22] = molecular target: T1, Proto-oncogene tyrosine-protein kinase Src; test: Inhibition of AMP-PNP binding to ATP binding site of human SRC by saturation transfer difference spectra
[23] = molecular target: T1, Proto-oncogene tyrosine-protein kinase Src; test: Inhibition of src kinase by functional activity assay of the Src kinase domain

Chain of Tyrosine-protein kinase Lck (Homo sapiens) (P06239 2-509 limits assumed): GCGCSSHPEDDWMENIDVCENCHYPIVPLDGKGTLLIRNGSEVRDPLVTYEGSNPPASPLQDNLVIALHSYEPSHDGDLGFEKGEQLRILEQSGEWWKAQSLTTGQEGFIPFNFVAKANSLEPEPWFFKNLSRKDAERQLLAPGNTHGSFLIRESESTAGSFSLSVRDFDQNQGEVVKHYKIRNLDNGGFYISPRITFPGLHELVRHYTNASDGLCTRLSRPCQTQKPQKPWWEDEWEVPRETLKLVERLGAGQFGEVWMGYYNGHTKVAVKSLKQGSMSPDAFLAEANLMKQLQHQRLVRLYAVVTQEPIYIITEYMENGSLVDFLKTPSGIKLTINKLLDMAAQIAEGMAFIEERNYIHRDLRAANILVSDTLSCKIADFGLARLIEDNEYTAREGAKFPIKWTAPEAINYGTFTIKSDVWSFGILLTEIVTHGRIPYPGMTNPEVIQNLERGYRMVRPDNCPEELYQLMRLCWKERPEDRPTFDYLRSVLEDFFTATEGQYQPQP
T1 sequence (P12931 2-536 limits assumed): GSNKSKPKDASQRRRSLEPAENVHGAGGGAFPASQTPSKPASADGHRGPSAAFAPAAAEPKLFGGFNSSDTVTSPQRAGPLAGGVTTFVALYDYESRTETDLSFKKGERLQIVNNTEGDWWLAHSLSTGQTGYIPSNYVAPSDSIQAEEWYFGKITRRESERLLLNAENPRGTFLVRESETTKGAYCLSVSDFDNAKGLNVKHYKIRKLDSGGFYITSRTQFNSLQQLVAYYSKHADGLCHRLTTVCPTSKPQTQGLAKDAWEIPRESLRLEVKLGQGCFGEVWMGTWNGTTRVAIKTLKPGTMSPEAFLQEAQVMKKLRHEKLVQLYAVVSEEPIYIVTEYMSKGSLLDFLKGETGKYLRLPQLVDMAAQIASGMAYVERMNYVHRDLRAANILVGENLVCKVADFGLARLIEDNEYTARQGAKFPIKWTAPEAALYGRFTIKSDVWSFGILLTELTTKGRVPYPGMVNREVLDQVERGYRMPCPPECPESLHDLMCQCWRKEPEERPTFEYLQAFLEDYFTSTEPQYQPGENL
Chain of Mitogen-activated protein kinase 14 (Q16539 whole entry): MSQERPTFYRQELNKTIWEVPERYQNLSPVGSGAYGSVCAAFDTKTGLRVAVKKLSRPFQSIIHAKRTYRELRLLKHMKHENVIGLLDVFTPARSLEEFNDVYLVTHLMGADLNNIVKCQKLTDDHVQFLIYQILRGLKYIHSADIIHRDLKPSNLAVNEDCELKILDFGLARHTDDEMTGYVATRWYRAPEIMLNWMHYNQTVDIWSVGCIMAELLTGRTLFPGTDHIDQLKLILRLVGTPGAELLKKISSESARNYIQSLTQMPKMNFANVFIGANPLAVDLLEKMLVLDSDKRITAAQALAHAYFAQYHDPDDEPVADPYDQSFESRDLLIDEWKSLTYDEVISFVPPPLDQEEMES
Chain of Tyrosine-protein kinase Lyn (P07948 whole entry): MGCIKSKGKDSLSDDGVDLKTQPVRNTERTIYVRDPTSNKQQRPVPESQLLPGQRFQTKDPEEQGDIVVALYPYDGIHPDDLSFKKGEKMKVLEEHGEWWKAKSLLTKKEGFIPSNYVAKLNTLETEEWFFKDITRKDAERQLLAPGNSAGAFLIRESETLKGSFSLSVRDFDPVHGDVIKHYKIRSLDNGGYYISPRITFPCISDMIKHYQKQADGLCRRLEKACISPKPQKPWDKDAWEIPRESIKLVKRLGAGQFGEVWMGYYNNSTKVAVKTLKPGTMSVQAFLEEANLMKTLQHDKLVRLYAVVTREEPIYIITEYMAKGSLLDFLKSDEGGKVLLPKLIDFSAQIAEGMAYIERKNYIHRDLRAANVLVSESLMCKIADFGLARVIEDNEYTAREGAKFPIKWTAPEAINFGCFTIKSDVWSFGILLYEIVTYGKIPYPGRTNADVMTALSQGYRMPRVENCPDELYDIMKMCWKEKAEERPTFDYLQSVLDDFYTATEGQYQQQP
Chain of Aurora kinase B (Q96GD4 whole entry): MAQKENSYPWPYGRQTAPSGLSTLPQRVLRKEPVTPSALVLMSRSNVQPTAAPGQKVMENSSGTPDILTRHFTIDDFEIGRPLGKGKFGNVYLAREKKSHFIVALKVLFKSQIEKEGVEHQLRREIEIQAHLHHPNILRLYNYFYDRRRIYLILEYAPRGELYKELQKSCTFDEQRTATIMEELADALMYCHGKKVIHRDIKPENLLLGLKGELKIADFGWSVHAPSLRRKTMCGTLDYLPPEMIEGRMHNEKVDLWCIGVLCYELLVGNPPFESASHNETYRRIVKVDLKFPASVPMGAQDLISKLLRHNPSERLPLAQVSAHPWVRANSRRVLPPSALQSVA
Chain of Tyrosine-protein kinase HCK (P08631 whole entry): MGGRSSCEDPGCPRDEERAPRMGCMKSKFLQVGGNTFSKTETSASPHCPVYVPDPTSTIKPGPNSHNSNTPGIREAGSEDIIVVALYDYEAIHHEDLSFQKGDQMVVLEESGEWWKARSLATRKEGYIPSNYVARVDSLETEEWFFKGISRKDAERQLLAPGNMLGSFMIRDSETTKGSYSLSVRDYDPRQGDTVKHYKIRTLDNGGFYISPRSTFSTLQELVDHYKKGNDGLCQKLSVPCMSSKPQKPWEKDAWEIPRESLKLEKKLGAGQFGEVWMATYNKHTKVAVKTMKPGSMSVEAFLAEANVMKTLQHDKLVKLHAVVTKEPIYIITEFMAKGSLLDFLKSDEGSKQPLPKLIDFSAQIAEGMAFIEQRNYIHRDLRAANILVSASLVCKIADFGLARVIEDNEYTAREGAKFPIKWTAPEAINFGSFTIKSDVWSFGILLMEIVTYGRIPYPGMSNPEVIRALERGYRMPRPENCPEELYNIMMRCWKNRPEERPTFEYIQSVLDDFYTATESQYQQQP
Chain of Tyrosine-protein kinase Fyn (P06241 whole entry): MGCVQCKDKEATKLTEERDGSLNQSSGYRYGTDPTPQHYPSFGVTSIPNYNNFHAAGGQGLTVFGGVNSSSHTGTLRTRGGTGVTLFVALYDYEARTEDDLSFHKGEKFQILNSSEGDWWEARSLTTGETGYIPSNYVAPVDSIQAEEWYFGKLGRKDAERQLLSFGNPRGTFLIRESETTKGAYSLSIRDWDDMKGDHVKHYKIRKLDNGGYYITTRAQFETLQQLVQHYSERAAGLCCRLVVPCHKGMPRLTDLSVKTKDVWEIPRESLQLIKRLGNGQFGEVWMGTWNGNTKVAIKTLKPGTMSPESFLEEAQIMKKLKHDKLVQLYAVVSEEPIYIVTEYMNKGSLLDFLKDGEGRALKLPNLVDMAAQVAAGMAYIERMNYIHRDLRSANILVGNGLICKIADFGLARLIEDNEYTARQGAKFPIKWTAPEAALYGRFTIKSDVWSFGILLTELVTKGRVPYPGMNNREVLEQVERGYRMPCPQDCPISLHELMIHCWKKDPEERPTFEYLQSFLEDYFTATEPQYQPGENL
Chain of Ribosomal protein S6 kinase alpha-1 (Q15418 whole entry): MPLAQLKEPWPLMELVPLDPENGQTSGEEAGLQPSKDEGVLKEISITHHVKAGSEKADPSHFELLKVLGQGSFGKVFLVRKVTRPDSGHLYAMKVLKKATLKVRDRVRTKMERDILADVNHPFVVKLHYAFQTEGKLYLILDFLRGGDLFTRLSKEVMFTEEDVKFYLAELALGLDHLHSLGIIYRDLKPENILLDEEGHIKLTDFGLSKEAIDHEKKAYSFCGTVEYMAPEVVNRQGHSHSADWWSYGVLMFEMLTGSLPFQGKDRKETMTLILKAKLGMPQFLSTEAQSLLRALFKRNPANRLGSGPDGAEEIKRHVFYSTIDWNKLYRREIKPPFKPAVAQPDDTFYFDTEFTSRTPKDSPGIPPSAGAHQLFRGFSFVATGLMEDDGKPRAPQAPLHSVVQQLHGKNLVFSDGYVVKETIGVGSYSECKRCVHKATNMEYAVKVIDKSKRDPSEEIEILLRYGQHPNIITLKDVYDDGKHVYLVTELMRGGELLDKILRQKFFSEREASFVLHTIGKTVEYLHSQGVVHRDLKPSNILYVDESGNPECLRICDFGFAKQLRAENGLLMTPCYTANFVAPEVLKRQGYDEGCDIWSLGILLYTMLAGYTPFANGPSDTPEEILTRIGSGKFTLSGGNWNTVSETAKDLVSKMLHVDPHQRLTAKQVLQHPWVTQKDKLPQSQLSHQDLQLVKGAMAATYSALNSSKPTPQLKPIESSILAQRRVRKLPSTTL

Activity [1]: Active | Activity [2]: inactive | Activity [3]: Active
SMILES: O=C(O)c1ccccc1Nc1ccccc1

SMILES: CC1(C)CC(NC(=O)c2cccc(-c3cc4nccc(Nc5cccc(O)c5)n4n3)c2)CC(C)(C)N1[O]
IC50 [4]: 5 nM | IC50 (Aurora kinase B): 2900 nM | IC50 [5]: > 50000 nM | IC50 [6]: > 50000 nM | IC50 [7]: 5 nM | IC50 [8]: 16 nM | IC50 [9]: 7 nM | IC50 [10]: 5 nM | IC50 [11]: 3.3 nM | IC50 [12]: > 50000 nM | IC50 [13]: > 50000 nM | IC50 [14]: > 50000 nM | IC50 [15]: > 50000 nM | IC50 [16]: > 60000 nM | IC50 [17]: 1300 nM | IC50 [18]: > 50000 nM | IC50 [19]: 24 nM | IC50 [20]: 38 nM | IC50 [21]: > 50000 nM | Activity [1]: Active | Activity [22]: Active

IC50 [10]: > 20000 nM | Activity [1]: Active | Activity [22]: inactive | Activity [2]: inactive | Activity [3]: Active | IC50 [23]: 40000 nM
SMILES: O=C(Cc1ccc(-c2ccc(OCCN3CCOCC3)cc2)cn1)NCc1ccccc1 [TIRBANIBULIN]
